Test results published in ChEMBL document CHEMBL1255501, “Heteroresistance of Cryptococcus gattii to fluconazole” (2010).
Calls of active or inactive are those of the source.

Experiments:
Format in all cases: functional, organism-based
Settings in all cases: Cryptococcus bacillisporus
[1] = test system: Cryptococcus gattii species complex; experiment: Antimicrobial activity against fluconazole-resistant Cryptococcus gattii serotype B isolate B4506 at 64 ug/ml
Method in brief: (§1)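 Strains were grown overnight in YPD broth at 30°C, washed, serially diluted in sterile saline and spotted at 3 μl onto YPD agar alone or YPD agar containing a xenobiotic: rhizoxin 0.5 μg/ml, gliotoxin 3.2 μg/ml or trichostatin A 64 μg/ml. Growth was compared by spot test.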

[2] = test system: Cryptococcus gattii species complex; experiment: Antimicrobial activity against fluconazole-resistant Cryptococcus gattii serotype C isolate H0058-1-818 at 64 ug/ml
[3] = test system: Cryptococcus gattii species complex; experiment: Antimicrobial activity against fluconazole-resistant Cryptococcus gattii serotype C isolate NIH34 at 64 ug/ml
[4] = test system: Cryptococcus gattii species complex; experiment: Antimicrobial activity against fluconazole-resistant Cryptococcus gattii serotype B isolate NIH189 at 64 ug/ml; method in brief: as §1
[5] = test system: Cryptococcus deuterogattii; experiment: Antimicrobial activity against fluconazole-resistant Cryptococcus gattii serotype B isolate NIH444 at 64 ug/ml; method in brief: as §1
[6] = test system: Cryptococcus gattii species complex; experiment: Antimicrobial activity against fluconazole-resistant Cryptococcus gattii serotype B isolate B3939 at 64 ug/ml; method in brief: as §1
[7] = test system: Cryptococcus gattii species complex; experiment: Antimicrobial activity against fluconazole-resistant Cryptococcus gattii serotype B isolate NIH535 at 64 ug/ml; method in brief: as §1
[8] = test system: Cryptococcus gattii species complex; experiment: Antimicrobial activity against fluconazole-resistant Cryptococcus gattii serotype C isolate H00581-1941 at 64 ug/ml
[9] = test system: Cryptococcus gattii species complex; experiment: Antimicrobial activity against fluconazole-resistant Cryptococcus gattii serotype B isolate NIH200 at 64 ug/ml; method in brief: as §1
[10] = test system: Cryptococcus gattii species complex; experiment: Antimicrobial activity against fluconazole-resistant Cryptococcus gattii serotype B isolate NIH412 at 64 ug/ml; method in brief: as §1
[11] = test system: Cryptococcus gattii species complex; experiment: Antimicrobial activity against fluconazole-resistant Cryptococcus gattii serotype B isolate B5763 at 64 ug/ml; method in brief: as §1
[12] = test system: Cryptococcus gattii species complex; experiment: Antimicrobial activity against fluconazole-resistant Cryptococcus gattii serotype B isolate RB3 at 64 ug/ml
[13] = test system: Cryptococcus gattii species complex; experiment: Antimicrobial activity against fluconazole-resistant Cryptococcus gattii serotype B isolate NIH771 at 64 ug/ml
[14] = test system: Cryptococcus gattii species complex; experiment: Antimicrobial activity against fluconazole-resistant Cryptococcus gattii serotype B isolate NIH184 at 64 ug/ml; method in brief: as §1
[15] = test system: Cryptococcus gattii species complex; experiment: Antimicrobial activity against fluconazole-resistant Cryptococcus gattii serotype B isolate NIH754 at 64 ug/ml; method in brief: as §1
[16] = test system: Cryptococcus gattii species complex; experiment: Antimicrobial activity against fluconazole-resistant Cryptococcus gattii serotype B isolate NIH409 at 64 ug/ml; method in brief: as §1
[17] = test system: Cryptococcus gattii species complex; experiment: Antimicrobial activity against fluconazole-resistant Cryptococcus gattii serotype C isolate NIH257 at 64 ug/ml
[18] = test system: Cryptococcus gattii species complex; experiment: Antimicrobial activity against fluconazole-resistant Cryptococcus gattii serotype B isolate NIH198 at 64 ug/ml; method in brief: as §1
[19] = test system: Cryptococcus gattii species complex; experiment: Antimicrobial activity against fluconazole-resistant Cryptococcus gattii serotype B isolate B5788 at 64 ug/ml; method in brief: as §1
[20] = test system: Cryptococcus gattii species complex; experiment: Antimicrobial activity against fluconazole-resistant Cryptococcus gattii serotype C isolate H00581-1941 at 3.2 ug/ml
[21] = test system: Cryptococcus gattii species complex; experiment: Antimicrobial activity against fluconazole-resistant Cryptococcus gattii serotype C isolate NIH257 at 3.2 ug/ml
[22] = test system: Cryptococcus gattii species complex; experiment: Antimicrobial activity against fluconazole-resistant Cryptococcus gattii serotype B isolate B4506 at 3.2 ug/ml; method in brief: as §1
[23] = test system: Cryptococcus gattii species complex; experiment: Antimicrobial activity against fluconazole-resistant Cryptococcus gattii serotype B isolate NIH184 at 3.2 ug/ml; method in brief: as §1
[24] = test system: Cryptococcus gattii species complex; experiment: Antimicrobial activity against fluconazole-resistant Cryptococcus gattii serotype B isolate NIH754 at 3.2 ug/ml; method in brief: as §1
[25] = test system: Cryptococcus gattii species complex; experiment: Antimicrobial activity against fluconazole-resistant Cryptococcus gattii serotype B isolate NIH412 at 3.2 ug/ml; method in brief: as §1
[26] = test system: Cryptococcus gattii species complex; experiment: Antimicrobial activity against fluconazole-resistant Cryptococcus gattii serotype B isolate NIH189 at 3.2 ug/ml; method in brief: as §1
[27] = test system: Cryptococcus gattii species complex; experiment: Antimicrobial activity against fluconazole-resistant Cryptococcus gattii serotype B isolate B3939 at 3.2 ug/ml; method in brief: as §1
[28] = test system: Cryptococcus deuterogattii; experiment: Antimicrobial activity against fluconazole-resistant Cryptococcus gattii serotype B isolate NIH444 at 3.2 ug/ml; method in brief: as §1
[29] = test system: Cryptococcus gattii species complex; experiment: Antimicrobial activity against fluconazole-resistant Cryptococcus gattii serotype B isolate RB3 at 3.2 ug/ml
[30] = test system: Cryptococcus gattii species complex; experiment: Antimicrobial activity against fluconazole-resistant Cryptococcus gattii serotype B isolate NIH198 at 3.2 ug/ml; method in brief: as §1
[31] = test system: Cryptococcus gattii species complex; experiment: Antimicrobial activity against fluconazole-resistant Cryptococcus gattii serotype C isolate H0058-1-818 at 3.2 ug/ml
[32] = test system: Cryptococcus gattii species complex; experiment: Antimicrobial activity against fluconazole-resistant Cryptococcus gattii serotype B isolate NIH771 at 3.2 ug/ml
[33] = test system: Cryptococcus gattii species complex; experiment: Antimicrobial activity against fluconazole-resistant Cryptococcus gattii serotype B isolate B5788 at 3.2 ug/ml; method in brief: as §1
[34] = test system: Cryptococcus gattii species complex; experiment: Antimicrobial activity against fluconazole-resistant Cryptococcus gattii serotype B isolate NIH200 at 3.2 ug/ml; method in brief: as §1
[35] = test system: Cryptococcus gattii species complex; experiment: Antimicrobial activity against fluconazole-resistant Cryptococcus gattii serotype B isolate NIH535 at 3.2 ug/ml; method in brief: as §1
[36] = test system: Cryptococcus gattii species complex; experiment: Antimicrobial activity against fluconazole-resistant Cryptococcus gattii serotype C isolate NIH34 at 3.2 ug/ml
[37] = test system: Cryptococcus gattii species complex; experiment: Antimicrobial activity against fluconazole-resistant Cryptococcus gattii serotype B isolate B5763 at 3.2 ug/ml; method in brief: as §1
[38] = test system: Cryptococcus gattii species complex; experiment: Antimicrobial activity against fluconazole-resistant Cryptococcus gattii serotype B isolate NIH409 at 3.2 ug/ml; method in brief: as §1
[39] = test system: Cryptococcus gattii species complex; experiment: Antimicrobial activity against fluconazole-resistant Cryptococcus gattii serotype B isolate NIH412 at 0.5 ug/ml; method in brief: as §1
[40] = test system: Cryptococcus gattii species complex; experiment: Antimicrobial activity against fluconazole-resistant Cryptococcus gattii serotype B isolate B4506 at 0.5 ug/ml; method in brief: as §1
[41] = test system: Cryptococcus gattii species complex; experiment: Antimicrobial activity against fluconazole-resistant Cryptococcus gattii serotype B isolate NIH198 at 0.5 ug/ml; method in brief: as §1
[42] = test system: Cryptococcus gattii species complex; experiment: Antimicrobial activity against fluconazole-resistant Cryptococcus gattii serotype B isolate B5788 at 0.5 ug/ml; method in brief: as §1
[43] = test system: Cryptococcus gattii species complex; experiment: Antimicrobial activity against fluconazole-resistant Cryptococcus gattii serotype B isolate NIH409 at 0.5 ug/ml; method in brief: as §1
[44] = test system: Cryptococcus gattii species complex; experiment: Antimicrobial activity against fluconazole-resistant Cryptococcus gattii serotype B isolate NIH754 at 0.5 ug/ml; method in brief: as §1
[45] = test system: Cryptococcus gattii species complex; experiment: Antimicrobial activity against fluconazole-resistant Cryptococcus gattii serotype C isolate NIH257 at 0.5 ug/ml
[46] = test system: Cryptococcus gattii species complex; experiment: Antimicrobial activity against fluconazole-resistant Cryptococcus gattii serotype C isolate NIH34 at 0.5 ug/ml
[47] = test system: Cryptococcus gattii species complex; experiment: Antimicrobial activity against fluconazole-resistant Cryptococcus gattii serotype B isolate NIH535 at 0.5 ug/ml; method in brief: as §1
[48] = test system: Cryptococcus gattii species complex; experiment: Antimicrobial activity against fluconazole-resistant Cryptococcus gattii serotype C isolate H00581-1941 at 0.5 ug/ml
[49] = test system: Cryptococcus gattii species complex; experiment: Antimicrobial activity against fluconazole-resistant Cryptococcus gattii serotype B isolate B3939 at 0.5 ug/ml; method in brief: as §1
[50] = test system: Cryptococcus gattii species complex; experiment: Antimicrobial activity against fluconazole-resistant Cryptococcus gattii serotype C isolate H0058-1-818 at 0.5 ug/ml
[51] = test system: Cryptococcus gattii species complex; experiment: Antimicrobial activity against fluconazole-resistant Cryptococcus gattii serotype B isolate NIH200 at 0.5 ug/ml; method in brief: as §1
[52] = test system: Cryptococcus gattii species complex; experiment: Antimicrobial activity against fluconazole-resistant Cryptococcus gattii serotype B isolate RB3 at 0.5 ug/ml
[53] = test system: Cryptococcus gattii species complex; experiment: Antimicrobial activity against fluconazole-resistant Cryptococcus gattii serotype B isolate NIH184 at 0.5 ug/ml; method in brief: as §1
[54] = test system: Cryptococcus gattii species complex; experiment: Antimicrobial activity against fluconazole-resistant Cryptococcus gattii serotype B isolate NIH771 at 0.5 ug/ml; method in brief: as §1
[55] = test system: Cryptococcus deuterogattii; experiment: Antimicrobial activity against fluconazole-resistant Cryptococcus gattii serotype B isolate NIH444 at 0.5 ug/ml; method in brief: as §1
[56] = test system: Cryptococcus gattii species complex; experiment: Antimicrobial activity against fluconazole-resistant Cryptococcus gattii serotype B isolate NIH189 at 0.5 ug/ml; method in brief: as §1
[57] = test system: Cryptococcus gattii species complex; experiment: Antimicrobial activity against fluconazole-resistant Cryptococcus gattii serotype B isolate B5763 at 0.5 ug/ml; method in brief: as §1

Measured: Activity

CC(/C=C/C(=O)NO)=C\[C@@H](C)C(=O)c1ccc(N(C)C)cc1
inactive: [1] | [2] | [3] | [4] | [5] | [6] | [7] | [8] | [9] | [10] | [11] | [12] | [13] | [14] | [15] | [16] | [17] | [18] | [19]

CN1C(=O)[C@]23CC4=CC=C[C@H](O)[C@H]4N2C(=O)[C@@]1(CO)SS3
inactive: [20] | [21] | [22] | [23] | [24] | [25] | [26] | [27] | [28] | [29] | [30] | [31] | [32] | [33] | [34] | [35] | [36] | [37] | [38]

CO[C@@H](/C(C)=C/C=C/C(C)=C/c1coc(C)n1)[C@@H](C)[C@@H]1C[C@H](O)[C@@]2(C)O[C@@H]2/C=C/[C@@H](C)[C@H]2C[C@H](CC(=O)O2)C[C@@H]2O[C@H]2C(=O)O1
inactive: [39] | [40] | [41] | [42] | [43] | [44] | [45] | [46] | [47] | [48] | [49] | [50] | [51] | [52] | [53] | [54] | [55] | [56] | [57]
